Like-named read-outs stand apart in the source and are kept apart here.
Assays:
Aβ(1–42) aggregates = Aβ(1–42) aggregates (Homo sapiens, UniProt P05067); type: binding; conditions: for ka, pseudo-first-order rate constant: DPV current decay fit, 100 mM phosphate buffer/50 mM KClO4 pH 7.4, 37 °C, average of three replicates; for t1/2, half-life: from pseudo-first-order ka
Outline: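 HFIP-pretreated, lyophilised Aβ(1–42) and the ferrocene-tagged peptide (20 μM) were dissolved in 100 mM phosphate/50 mM KClO₄, pH 7.4, at several peptide:Aβ ratios and held at 37 °C. DPV was recorded over 0–24 h (pulse amplitude 50 mV, width 50 ms, period 200 ms, sample width 17 ms). Points were averages of three replicates, and current–time curves were fitted to a pseudo-first-order rate law.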

[1] = Self-aggregation of the peptide incubated alone; type: physicochemical
Outline: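 The tagged peptide (20 μM) without Aβ was incubated at 37 °C. DPV was run in 100 mM phosphate/50 mM KClO₄, pH 7.4. For AFM, aliquots of the incubated solution were cast on mica pretreated with 10 mM NiCl₂ for 15 min, rinsed with water and dried under nitrogen. They were imaged in tapping mode over 5 μm × 5 μm fields at the stated incubation times.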

[2] = cited from earlier work

Aβ(1–42) aggregates, sequence (P05067 672-713 limits assumed): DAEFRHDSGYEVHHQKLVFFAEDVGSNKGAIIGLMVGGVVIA

Row | Substance | ka, pseudo-first-order rate constant (Aβ(1–42) aggregates; [Fc-KLVFFK6]:[Aβ(1–42)] 1:0.25, 20 μM Fc-KLVFFK6) | t1/2, half-life (Aβ(1–42) aggregates; [Fc-KLVFFK6]:[Aβ(1–42)] 1:0.25) | ka, pseudo-first-order rate constant (Aβ(1–42) aggregates; [Fc-KLVFFK6]:[Aβ(1–42)] 1:0.5, 20 μM Fc-KLVFFK6) | t1/2, half-life (Aβ(1–42) aggregates; [Fc-KLVFFK6]:[Aβ(1–42)] 1:0.5) | ka, pseudo-first-order rate constant (Aβ(1–42) aggregates; [Fc-KLVFFK6]:[Aβ(1–42)] 1:1, 20 μM Fc-KLVFFK6) | t1/2, half-life (Aβ(1–42) aggregates; [Fc-KLVFFK6]:[Aβ(1–42)] 1:1) | ka, pseudo-first-order rate constant (Aβ(1–42) aggregates; [Fc-KLVFFK6]:[Aβ(1–42)] 1:2, 20 μM Fc-KLVFFK6) | t1/2, half-life (Aβ(1–42) aggregates; [Fc-KLVFFK6]:[Aβ(1–42)] 1:2) | ka, pseudo-first-order rate constant (Aβ(1–42) aggregates; [Fc-KLVFFK6]:[Aβ(1–42)] 1:4, 20 μM Fc-KLVFFK6) | incubation time at which the DPV current reaches a plateau (Aβ(1–42) aggregates; all stoichiometric ratios, 20 μM Fc-KLVFFK6, 37 °C) | half-life of the conjugate formed between Fc-KLVFFK6 and the Aβ(1–42) aggregates (Aβ(1–42) aggregates; over all stoichiometric ratios of Table 1) | self-aggregation, AFM of the peptide alone ([1]; 20 μM Fc-KLVFFK6 incubated alone, AFM (Figure 4 row D)) | self-aggregation, DPV current of the peptide alone ([1]; 20 μM Fc-KLVFFK6 without Aβ(1–42), 100 mM phosphate buffer/50 mM KClO4 pH 7.4, 37 °C, 24 h, steady DPV current) | self-aggregation [2]
1 | Fc-KLVFFK6 | (1.49 ± 0.15) × 10^−4 s^−1 | 1.2919 h | (1.43 ± 0.08) × 10 ^−4 s^−1 | 1.3462 h | (1.26 ± 0.07) × 10 ^−4 s^−1 | 1.5278 h | (1.71 ± 0.05) × 10^−4 s^−1 | 1.1257 h | (1.89 ± 0.05) × 10^−4 s^−1 | about 6 h | 1.2632 ± 0.1961 h | does not self-aggregate when incubated alone | does not undergo self-aggregation | –
2 | KLVFF | – | – | – | – | – | – | – | – | – | – | – | – | – | known to self-aggregate

Source: article PMC3565064 (Analytical biochemistry, 2012)
